PMI act satM6P: increases human PMI activity with near-saturating mannose 6-phosphate | P34949 | coupled PMI enzyme assay, resazurin fluorescence, 20 min; hits give high values; 1 = untreated enzyme, 0 = substrate-free blank | activation factor at 20 µM | 190,000 tested, 0.34% active | AID 1216;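 active = activation factor of 2 or more at 20 µM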
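test system = human PMI in coupled enzyme assay | medium = HEPES-buffered pH 7.4 with magnesium and detergent | also added = 1.0 mM mannose-6-phosphate substrate with 0.22 mM NADP+ | compound = 20 µM single dose | times = 20 min incubation at room temperature | measured by = resorufin fluorescence (Ex 544/Em 590 nm) from resazurin via diaphorase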
KCC2 mod: modulators of human KCC2 chloride dependent transport; 190,000 tested, 2.2% active; KCC2 cells, thallium flux FluoZin-2 fluorescence; B-score of Tl+ flux slope (higher = more flux/activation; lower = inhibition) at 10 µM; AID 1456; Q9H2X9;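 active = thallium flux slope and its plate-corrected score both differing from the plate sample mean at a set confidence after two filtering rounds, in either direction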;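 also: slope of fluorescence scaled to starting intensity during 10 to 20 s after thallium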
ROMK mod: modulates human ROMK potassium channel activity | Tet-inducible ROMK, thallium flux fluorescence; actives lie on both sides | B-score at 10 µM | 130,000 tested, 2% active | AID 1918;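 active = signal ratio slope over the read window, or its plate-corrected B-score, at least 3 SD from the plate mean, either direction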;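 also: B-score of the F/F0 ratio slope over 7 to 12 s after thallium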
ABCG2 block: human ABCG2 inhibition, ABCB1 as counter-screen; Q9UNQ0; AID 1325; IgMXP3 cells, JC-1 efflux, flow cytometry; 190,000 tested, 0.1% active; inhibition, % at 6.6 µM;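 active = inhibition above 80%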;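 also: 0% = DMSO and 100% = nicardipine control wells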
Target sequence (Q9UNQ0 whole entry, looked up): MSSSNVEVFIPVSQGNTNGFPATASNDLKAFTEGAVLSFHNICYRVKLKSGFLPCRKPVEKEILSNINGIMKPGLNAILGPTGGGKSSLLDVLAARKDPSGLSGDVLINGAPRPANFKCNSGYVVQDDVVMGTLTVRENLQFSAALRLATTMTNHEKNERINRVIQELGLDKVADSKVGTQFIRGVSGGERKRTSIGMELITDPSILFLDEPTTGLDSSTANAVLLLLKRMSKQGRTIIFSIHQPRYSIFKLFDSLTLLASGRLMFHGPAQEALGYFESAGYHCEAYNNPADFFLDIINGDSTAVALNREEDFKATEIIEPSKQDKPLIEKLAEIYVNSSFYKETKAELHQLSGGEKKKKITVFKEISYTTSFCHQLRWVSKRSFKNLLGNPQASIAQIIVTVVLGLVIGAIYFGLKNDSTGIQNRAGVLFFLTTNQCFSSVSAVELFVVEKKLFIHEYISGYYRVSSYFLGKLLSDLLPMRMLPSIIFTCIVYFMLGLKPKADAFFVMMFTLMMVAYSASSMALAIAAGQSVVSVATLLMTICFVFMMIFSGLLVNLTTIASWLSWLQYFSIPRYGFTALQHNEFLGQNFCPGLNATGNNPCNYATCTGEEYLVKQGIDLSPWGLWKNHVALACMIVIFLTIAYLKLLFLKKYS
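Incubation: cells with compound and JC-1, 10 min at 25 °C, rotating, no wash / Test system: IgMXP3 (ABCG2) plus far-red-tagged CCRF-Adr (ABCB1) cells / Compound dosing: one concentration, 6.6 µM final / Also added: JC-1 fluorescent substrate / Evaluation: efflux inhibition in percent versus controls / Detection: flow cytometry, 530 nm JC-1 signal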
PMI act: increases human mannose-6-phosphate isomerase activity; purified human PMI, coupled resazurin fluorescence, 20 min; hits give high values; 1 = vehicle control, 0 substrate-free wells; 190,000 tested, 0.005% active; activation factor at 20 µM; P34949;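 active = activation factor of 2 or more at 20 µM, relative to plate controls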
ABCB1 block: blocks JC-1 efflux by human ABCB1 transporter | P08183 | inhibition, % at 6.6 µM | AID 1326 | 190,000 tested, 0.067% active | CCRF-Adr cells, flow cytometry; in the data active = inhibition above about 40%;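 also: 0% = vehicle and 100% = reference inhibitor; higher value means more JC-1 retained so stronger ABCB1 efflux block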
ABCB1 confirm: confirmation of human ABCB1 transporter inhibitors, ABCG2 counter-screen | AID 1451 | inhibition, % at 6.6 µM | CCRF-Adr cells, JC-1 efflux, flow cytometry | shares compounds with ABCG2 block | 270 tested, 7% active;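 active = inhibition of pump activity above 50%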;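 also: 0% = DMSO and 100% = nicardipine full pump inhibition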
ABCG2 confirm: confirmation of human ABCG2 transporter inhibitors, ABCB1 counter-screen | shares compounds with ABCG2 block | 270 tested, 6% active | AID 1453 | IgMXP3 cells, JC-1 efflux, flow cytometry | inhibition, % at 6.6 µM;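 active = inhibition above 50%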;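 also: 0% = DMSO wells and 100% = nicardipine pump inhibitor wells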
IgMXP3 fluor: compound fluoresces at 488/530 nm in IgMXP3 cells; AID 1480; compound autofluorescence 488/530 nm, flow; hits give high values; shares compounds with ABCG2 block; 270 tested, 30% active; fluorescence at 6.6 µM;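 active = fluorescence in ABCG2-expressing cells above the plate's control-well mean plus 3 SD, cut at about 15 in these data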;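 also: median cell fluorescence with compound minus that of DMSO-treated control cells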
CCRF-Adr fluor: CCRF-Adr autofluorescence flag for ABCB1 confirmation; shares compounds with ABCG2 block; CCRF-Adr cells, compound autofluorescence 488/530 nm, flow cytometry; hits give high values; fluorescence at 6.6 µM; 270 tested, 30% active;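 active = fluorescence beyond the plate control mean plus 3 SD, with a fluorescence-to-maximum score over 2, cut at about 25 in these data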
An asterisk follows results filed as active; i = inactive; . = no result shown. Only some compounds are listed: those with a hit (about 3.3% of all), similar ones and a draw of the others.

SMILES | PMI act satM6P | KCC2 mod | ROMK mod | ABCG2 block | PMI act | ABCB1 block | ABCB1 confirm | ABCG2 confirm | IgMXP3 fluor | CCRF-Adr fluor
CC(C)CCOc1cccc(OCC(=O)O)c1 | 1.2 | -0.089 | 0.24 | 108* | 1.2 | 30 | 1 | 3 | 8.3 | -0.84
COc1ccc(S(=O)(=O)NCC2CCCN(C(=O)CC3CCCC3)C2)cc1 (centres undefined) | 1 | -0.36 | -0.59 | 1 | 0.9 | 1 | . | . | . | .
Cc1cc(C)c(C#N)c(SCc2c(F)cccc2[N+](=O)[O-])n1 | 0.8 | -0.49 | -1 | 92* | 0.8 | 5 | 3 | 52* | -2 | -4.5
COC(=O)c1cc(NC(=O)c2ccccc2)c(=O)oc1/C=C/Nc1ccc(Oc2ccccc2)cc1 | 1 | i | -4.5* | 116* | 1.1 | 127* | 91* | -34 | 207* | 339*
C/C(=N\NC(=O)COc1ccc(C)cc1Br)c1cc([N+](=O)[O-])cs1 | 0.9 | 1.7 | -0.29 | 3 | 0.8 | 0 | . | . | . | .
Nc1ccc(N=Nc2ccccc2)c(N)n1 | 0.9 | -0.47 | . | 6 | 1 | 0 | . | . | . | .
Cn1c(=O)c2c(nc(SCC(=O)N3CCCc4ccccc43)n2C)n(C)c1=O | . | 0.5 | -0.47 | . | . | . | . | . | . | .
Cc1ccc(SCCC(=O)NCCSCc2ccccc2C)cc1 | 0.9 | -3.8 | . | 0 | 0.9 | 0 | . | . | . | .
Cc1ccc(CSc2nnc(-c3ccc(NS(=O)(=O)c4ccccc4)cc3)o2)cc1 | 0.8 | -0.71 | 0.24 | -1 | 0.8 | 0 | . | . | . | .
Cc1ccccc1NC(=S)NC1(C)CCS(=O)(=O)C1 (centres undefined) | 1.1 | -0.031 | -0.079 | -3 | 1.1 | 0 | . | . | . | .
CS(=O)(=O)N(CC(=O)Nc1cccc(F)c1)Cc1ccccc1 | 0.9 | . | . | 3 | 0.9 | 1 | . | . | . | .
CN1C[C@@H]2C[C@@H](C3=Cc4cc(Cl)ccc4OC3)N3CCC[C@@]23C1=O | 1 | -0.33 | -0.39 | 0 | 1 | 0 | . | . | . | .
O=C(Nc1ccc2oc(-c3ccccc3)nc2c1)c1cccs1 | 1.1 | -0.8 | . | 1 | 1.1 | 0 | . | . | . | .
O=C(CCCCCn1c(=S)[nH]c2ccc(Br)cc2c1=O)NCC1CCCO1 (centres undefined) | 1.1 | 0.6 | -0.34 | 81* | 1 | 3 | 8 | 34 | 15* | 72*
CCOC(=O)c1c(NC(=O)CSc2ncccn2)sc2c1CCN(Cc1ccccc1)C2 | 1 | -0.18 | -1.8 | 67 | 1 | 48* | 67* | 20 | 47* | 109*
O=C(C1CCCN(S(=O)(=O)c2ccccc2)C1)N1CCCc2ccccc21 (centres undefined) | 1 | -0.86 | -0.15 | -1 | 1 | 1 | . | . | . | .
CC(Oc1ccccc1)c1ccnc(N)n1 (centres undefined) | 1 | 0.8 | 2.1 | 2 | 1 | 1 | . | . | . | .
c1ccc(CCc2nc3ccccc3[nH]2)cc1 | 1.1 | 0.43 | 0.16 | 3 | 1 | 0 | . | . | . | .
Cc1cc(C)c(C#N)c(SCc2ccccc2[N+](=O)[O-])n1 | 0.9 | -0.18 | 0.81 | 101* | 0.8 | 7 | 6 | 48 | -1.1 | -2
COc1ccc(CNc2nc(-c3cccnc3)nn2C(=O)c2cccs2)cc1 | 0.9 | -1.2 | . | 88* | 0.9 | 6 | 11 | 35 | -0.74 | 0.01
Cc1nc2cc(-c3cccc(F)c3)nn2c(N2CCN(C(=O)c3ccco3)CC2)c1C | 0.9 | 0.61 | 0.31 | 91* | 0.9 | 63* | 52* | 50* | -2.3 | -4.8
CCOC(=O)c1c(C)c(C(=O)N2CCN(c3ccc(F)cc3)CC2)c(C)n1C | 0.9 | -1.7 | 0.45 | 0 | 0.9 | 1 | . | . | . | .
Cc1ccc(-c2c(C(=O)NCc3ccc(F)cc3)oc(=O)c3ccccc23)cc1 | 0.8 | 0.11 | -1.2 | 83* | 0.8 | 27 | 9 | 27 | 5.3 | 9.9
Cc1oc2c(C)c3oc(=O)c4c(c3cc2c1C)CCCC4 | 0.9 | . | 0.76 | 75 | 1 | 2 | 8 | 18 | 12 | 15
O=c1oc2ccccc2cc1-c1nc2c(s1)CCCC2 | 0.9 | . | -0.81 | 55 | 0.9 | 7 | 6 | 10 | 12 | 2
SMILES | PMI act satM6P | KCC2 mod | ROMK mod | ABCG2 block | PMI act | ABCB1 block | ABCB1 confirm | ABCG2 confirm | IgMXP3 fluor | CCRF-Adr fluor
S=C(NCc1ccccn1)Nc1ccccc1 | 1 | -0.42 | 0.22 | 0 | 1 | -1 | . | . | . | .
COc1ccc(CCN2C(=O)CCC2(C)C(=O)NC2CCCC2)cc1OC (centres undefined) | 1 | 0.36 | -0.4 | 0 | 0.9 | 0 | . | . | . | .
O=C(C1CCN(Cc2ccc(F)cc2)CC1)N(CCO)Cc1ccccc1 | 1.1 | -0.96 | . | -1 | 1 | 0 | . | . | . | .
O=C(O)C1CC=CCC1C(=O)Nc1cccc(Cl)c1 (centres undefined) | 1 | -0.28 | . | 0 | 1 | 0 | . | . | . | .
Cc1noc(/C=C/N(C)C)c1S(=O)(=O)N1CCCC(C(=O)NC2CCCCC2)C1 (centres undefined) | 0.9 | -0.012 | . | 3 | 0.9 | 2 | . | . | . | .
COC(=O)[C@@H]1CC[C@H](C)[C@@H](c2ccc(C)cc2)N1C(=O)c1ccc(/C=N/O[C@@H](C)c2cn([C@H](CO)Cc3ccccc3)nn2)cc1 | 0.8 | -0.34 | -0.28 | 44 | 0.8 | 42* | 34 | 5 | 2.9 | 16
COc1ccc(Cc2nc3c4c(ncn3n2)Oc2ccc3ccccc3c2C4c2ccc(OC)c(OC)c2)cc1 (centres undefined) | 1 | 0.22 | . | 7 | 0.9 | 10 | 30 | 18 | -2.3 | -4.1
O=C1N=C(N2CCOCC2)S/C1=C\c1ccncc1 | . | -0.39 | . | . | . | . | . | . | . | .
CC(NC(=O)COC(=O)Cc1ccsc1)C1CC2CCC1C2 (centres undefined) | 1.1 | -1.4 | . | 132* | 1.1 | 35 | 7 | 4 | -2.1 | -4.7
S=c1[nH]nc(-c2ccc3ccccc3n2)n1-c1ccc2ncccc2c1 | 0.7 | 0.059 | 0.2 | 64 | 0.9 | 0 | 6 | 11 | 32* | 20

Source: PubChem BioAssay
